{"data": "Measurements pooled from the literature", "sample": "plasma", "note": "Each line is one published result; the experiments were not run side by side."}
{"SMILES": "C=CC(=O)N1CCC(Oc2cc3c(Nc4ccc(Cl)c(Cl)c4F)ncnc3cc2OC)CC1", "host": "human", "route": "oral", "dose": "16 mg", "notes": "single dose, fed", "AUC(0-t)": "474 ng·h/mL"}
{"SMILES": "CO[C@H]1CC[C@H](N2C(=O)CNc3ncc(-c4ccc(C(C)(C)O)nc4)nc32)CC1", "host": "human", "route": "oral", "dose": "7.5 mg", "notes": "patients", "AUC(0-t)": "319 ng·h/mL"}
{"SMILES": "FC(F)(F)c1ccc(CNc2ccc(Cc3c[nH]c4ncc(Cl)cc34)cn2)cn1", "host": "human", "route": "oral", "dose": "800 mg", "notes": "multiple doses, patients", "AUC(0-t)": "22300 ng·h/mL"}
{"SMILES": "CC[C@H](C)C(=O)O[C@H]1C[C@H](O)C=C2C=C[C@H](C)[C@H](CC[C@@H](O)C[C@@H](O)CC(=O)O)[C@H]21", "host": "human", "route": "oral", "dose": "20 mg", "AUC(0-t)": "46.7 ng·h/mL"}
{"SMILES": "NS(=O)(=O)c1ccc(NC(=O)Nc2ccc(F)cc2)cc1", "host": "human", "route": "oral", "dose": "2000 mg", "notes": "multiple doses, once daily", "AUC(0-t)": "180000 ng·h/mL"}
{"SMILES": "CCO[C@H]1CCN(Cc2c(OC)cc(C)c3[nH]ccc23)[C@H](c2ccc(C(=O)O)cc2)C1", "host": "human", "route": "oral", "dose": "100 mg", "notes": "multiple doses, twice daily, patients", "AUC(0-t)": "11900 ng·h/mL"}
{"SMILES": "O=C(/C=C/c1cccc(S(=O)(=O)Nc2ccccc2)c1)NO", "host": "human", "route": "intravenous", "dose": "2000 mg/m²", "notes": "patients", "AUC(0-t)": "85200 ng·h/mL"}
{"SMILES": "CO[C@@H]1[C@H](OC(=O)N2CC(CCN3CCOCC3)C2)CC[C@]2(CO2)[C@H]1[C@@]1(C)O[C@@H]1CC=C(C)C", "host": "human", "route": "subcutaneous", "dose": "1.2 mg", "notes": "single dose, healthy volunteers", "AUC(0-t)": "5.45 ng·h/mL"}
{"SMILES": "C[C@@H]1COCCN1c1cc(C2([S@](C)(=N)=O)CC2)nc(-c2cc[nH]c3nccc2-3)n1", "host": "human", "route": "oral", "dose": "20 mg", "notes": "single dose, patients", "AUC(0-t)": "6770 ng·h/mL"}
{"SMILES": "COC(=O)N[C@@H](C)CNc1nccc(-c2cn(C(C)C)nc2-c2cc(Cl)cc(NS(C)(=O)=O)c2F)n1", "host": "human", "route": "oral", "dose": "50 mg", "notes": "single dose", "AUC(0-t)": "1900 ng·h/mL"}
{"SMILES": "CCNCCCNC/C=C\\CNCCCNCC", "host": "human", "route": "intravenous", "dose": "150 mg", "notes": "patients, infusion", "AUC(0-t)": "473 ng·h/mL"}
{"SMILES": "CCOc1ccc(Cc2cc([C@@H]3S[C@H](CO)[C@@H](O)[C@H](O)[C@H]3O)c(OC)cc2C)cc1", "host": "male human", "route": "oral", "dose": "5 mg", "notes": "single dose, fasted, healthy volunteers", "AUC(0-t)": "1650 ng·h/mL"}
{"SMILES": "C#Cc1cccc(Nc2ncnc3cc(OCCOC)c(OCCOC)cc23)c1", "host": "human", "route": "oral", "dose": "50 mg", "notes": "multiple doses, once daily, patients", "AUC(0-t)": "24.9 µM·h"}
{"SMILES": "OC[C@H]1O[C@@H](c2ccc(Cl)c(Cc3ccc(O[C@H]4CCOC4)cc3)c2)[C@H](O)[C@@H](O)[C@@H]1O", "host": "human", "route": "oral", "dose": "100 mg", "notes": "single dose", "AUC(0-t)": "20 µM·h"}
{"SMILES": "C[C@@H](Nc1cc(F)cc(F)c1)c1cc(C(=O)N(C)C)cc2c(=O)cc(N3CCOCC3)oc12", "host": "human", "route": "oral", "dose": "360 mg", "notes": "single dose, patients", "AUC(0-t)": "8350 ng·h/mL"}
{"SMILES": "CC(C)n1cc(C#N)c2cc(-n3cc(C(=O)O)cn3)ccc21", "host": "human", "route": "oral", "dose": "25 mg", "notes": "single dose, fasted, healthy volunteers", "AUC(0-t)": "5010 ng·h/mL"}
{"SMILES": "COc1cc2c(cc1OC)CN(CCc1ccc(NC(=O)c3cc(OC)c(OC)cc3NC(=O)c3cnc4ccccc4c3)cc1)CC2", "host": "human", "route": "intravenous", "dose": "1 mg/kg", "notes": "patients", "AUC(0-t)": "5.4 µM·h"}
{"SMILES": "COCCOc1cnc2ccn([C@H](C)c3nnc4c(F)cc(-c5cnn(C)c5)cn34)c(=O)c2c1", "host": "human", "route": "oral", "dose": "25 mg", "notes": "multiple doses, once daily, patients", "AUC(0-t)": "5990 ng·h/mL"}
{"SMILES": "Oc1cc(O)c2c(c1)O[C@@H](c1ccc(O)c(O)c1)[C@@H](O)C2", "host": "human", "route": "oral", "dose": "10 mg", "notes": "single dose", "AUC(0-t)": "4.6 ng·h/mL"}
{"SMILES": "Nc1cc(C(F)(F)F)c(-c2cc(N3CCOCC3)nc(N3CCOCC3)n2)cn1", "host": "human", "route": "oral", "dose": "25 mg/day", "notes": "patients", "AUC(0-t)": "2060 ng·h/mL"}
{"SMILES": "COc1cc(N2CCC(N3CCN(C)CC3)CC2)ccc1Nc1ncnc(Nc2ccccc2S(=O)(=O)C(C)C)n1", "host": "human", "route": "oral", "dose": "200 mg", "notes": "multiple doses, patients", "AUC(0-t)": "9170 ng·h/mL"}
{"SMILES": "COc1ccc(-n2nc(C(N)=O)c3c2C(=O)N(c2ccc(N4CCCCC4=O)cc2)CC3)cc1", "host": "male human", "route": "oral", "dose": "2.5 mg", "notes": "single dose", "AUC(0-t)": "430 ng·h/mL"}
{"SMILES": "COc1ccc([C@@H]2CN(C(=O)[C@@H](O)CO)C[C@@]2(C)[C@@H](C)O)cc1OC1CN(c2ccc(C)cn2)C1", "host": "human", "route": "oral", "dose": "0.5 mg", "notes": "single dose, healthy volunteers", "AUC(0-t)": "188 ng·h/mL"}
{"SMILES": "CCCCC1=NC2(CCCC2)C(=O)N1Cc1ccc(-c2ccccc2S(=O)(=O)Nc2noc(C)c2C)c(COCC)c1", "host": "human", "route": "oral", "dose": "200 mg", "notes": "single dose, fasted, healthy volunteers", "AUC(0-t)": "58100 ng·h/mL"}
{"SMILES": "CC(C)(O)c1ccccc1-c1ccc2[nH]c(/C=C/c3ccc(C(F)(F)F)cc3)nc2c1", "host": "male human", "route": "oral", "dose": "120 mg", "notes": "single dose, fasted, healthy volunteers", "AUC(0-t)": "13100 ng·h/mL"}
{"SMILES": "Cc1nc(NC(=O)N2CCC[C@H]2C(N)=O)sc1-c1ccnc(C(C)(C)C(F)(F)F)c1", "host": "human", "route": "oral", "dose": "350 mg", "notes": "patients", "AUC(0-t)": "27600 ng·h/mL"}
{"SMILES": "C[C@@]1(c2cc(NC(=O)c3ccc(C#N)cn3)ccc2F)C=CSC(N)=N1", "host": "human", "route": "oral", "dose": "150 mg", "notes": "single dose", "AUC(0-t)": "14300 ng·h/mL"}
{"SMILES": "C[C@@H](Oc1ccc(S(C)(=O)=O)cc1C(=O)N1C[C@@H]2C[C@]2(c2cc(C(F)(F)F)on2)C1)C(F)(F)F", "host": "human", "route": "oral", "dose": "25 mg", "notes": "fasted", "AUC(0-t)": "10.8 µM·h"}
{"SMILES": "CNC(=O)c1ccccc1Sc1ccc2c(/C=C/c3ccccn3)n[nH]c2c1", "host": "human", "route": "oral", "dose": "5 mg", "notes": "single dose, fasted, healthy volunteers", "AUC(0-t)": "194 ng·h/mL"}
